Measured values: ChEMBL document CHEMBL1132232, “7alpha-Iodo and 7alpha-fluoro steroids as androgen receptor-mediated imaging agents” (J Med Chem, 1999)

Columns and labels:
Rattus norvegicus [1] = experiment: Distribution of tissue Radioactivity following Intravenous injection into castrated male rat muscle at 0.5 hours time; format: ADME, organism-based; details: in vivo
Method in brief: (§1)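 Male Sprague–Dawley rats, about 250 g, were castrated and injected the next day via the tail vein with 5.4 μCi (2.4 pmol) of 125I tracer in ethanol/saline (1:4). There were 5–6 rats per group. At 0.5, 1, 2 or 4 h, rats were ether-anesthetized and killed by exsanguination. Tissues were dissected, weighed and counted, giving % injected dose/g and prostate/blood ratios.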

Rattus norvegicus [2] = experiment: Distribution of tissue Radioactivity following Intravenous injection into castrated male rat blood at 2 hours time; format: ADME, organism-based; details: in vivo; method in brief: as §1
Rattus norvegicus [3] = experiment: Distribution of tissue Radioactivity following Intravenous injection into castrated male rat fat at 0.5 hours time; format: ADME, organism-based, Adipose tissue; details: in vivo; method in brief: as §1
Rattus norvegicus [4] = experiment: Distribution of tissue Radioactivity following Intravenous injection into castrated male rat prostate/blood at 2 hours time; format: ADME, organism-based; details: other tissue; method in brief: as §1
Rattus norvegicus [5] = experiment: Distribution of tissue Radioactivity following Intravenous injection into castrated male rat kidney at 1 hour time; format: ADME, organism-based; details: in vivo; method in brief: as §1
Rattus norvegicus [6] = experiment: Distribution of tissue Radioactivity following Intravenous injection into castrated male rat muscle at 1 hour time; format: ADME, organism-based; details: in vivo; method in brief: as §1
[7] = molecular target: T1, Androgen receptor (Homo sapiens) (UniProt P10275); details: CV-1
T1 sequence (whole entry): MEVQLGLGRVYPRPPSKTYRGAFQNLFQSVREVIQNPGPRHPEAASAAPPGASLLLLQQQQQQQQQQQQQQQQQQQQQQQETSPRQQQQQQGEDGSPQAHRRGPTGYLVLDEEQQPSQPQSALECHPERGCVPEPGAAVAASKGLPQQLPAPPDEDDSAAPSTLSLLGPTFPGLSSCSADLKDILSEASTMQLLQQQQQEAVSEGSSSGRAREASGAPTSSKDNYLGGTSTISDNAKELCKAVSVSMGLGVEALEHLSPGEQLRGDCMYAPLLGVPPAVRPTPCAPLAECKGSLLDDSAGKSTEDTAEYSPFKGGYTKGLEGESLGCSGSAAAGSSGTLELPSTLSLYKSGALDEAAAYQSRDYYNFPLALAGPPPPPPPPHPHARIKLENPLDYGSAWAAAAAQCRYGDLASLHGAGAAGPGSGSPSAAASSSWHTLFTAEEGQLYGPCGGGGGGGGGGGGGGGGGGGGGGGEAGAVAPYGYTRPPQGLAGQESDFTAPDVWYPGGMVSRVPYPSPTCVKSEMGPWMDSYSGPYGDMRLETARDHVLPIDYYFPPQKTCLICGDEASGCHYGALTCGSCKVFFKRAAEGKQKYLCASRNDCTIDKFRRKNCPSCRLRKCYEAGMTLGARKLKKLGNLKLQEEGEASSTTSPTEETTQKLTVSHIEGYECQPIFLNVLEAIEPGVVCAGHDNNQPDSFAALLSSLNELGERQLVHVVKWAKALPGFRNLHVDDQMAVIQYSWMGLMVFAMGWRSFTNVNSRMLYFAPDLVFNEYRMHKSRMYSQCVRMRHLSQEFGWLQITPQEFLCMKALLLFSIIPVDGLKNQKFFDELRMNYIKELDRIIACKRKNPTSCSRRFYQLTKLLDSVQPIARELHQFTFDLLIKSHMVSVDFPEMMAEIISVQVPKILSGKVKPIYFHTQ

Rattus norvegicus [8] = experiment: Distribution of tissue Radioactivity following subcutaneous injection of […] of 5-alpha-DHT 15 min before the administration of the [125I]- tracer castrated male rat thyroid at 1 hour time; format: ADME, organism-based, Thyroid gland; details: in vivo, sc
Rattus norvegicus [9] = experiment: Distribution of tissue Radioactivity following Intravenous injection into castrated male rat liver at 1 hour time; format: ADME, organism-based; details: in vivo; method in brief: as §1
Rattus norvegicus [10] = experiment: Distribution of tissue Radioactivity following Intravenous injection into castrated male rat blood at 4 hours time; format: ADME, organism-based; details: in vivo; method in brief: as §1
Rattus norvegicus [11] = experiment: Distribution of tissue Radioactivity following Intravenous injection into castrated male rat prostate at 1 hours time; format: ADME, organism-based, Prostate gland; details: in vivo; method in brief: as §1
Rattus norvegicus [12] = experiment: Distribution of tissue Radioactivity following Intravenous injection into castrated male rat fat at 4 hours time; format: ADME, organism-based, Adipose tissue; details: in vivo; method in brief: as §1
Rattus norvegicus [13] = experiment: Distribution of tissue Radioactivity following Intravenous injection into castrated male rat thyroid at 4 hours time; format: ADME, organism-based, Thyroid gland; details: in vivo; method in brief: as §1
Rattus norvegicus [14] = experiment: Distribution of tissue Radioactivity following Intravenous injection into castrated male rat liver at 4 hours time; format: ADME, organism-based; details: in vivo; method in brief: as §1
Rattus norvegicus [15] = experiment: Distribution of tissue Radioactivity following Intravenous injection into castrated male rat spleen at 4 hours time; format: ADME, organism-based; details: in vivo; method in brief: as §1
Rattus norvegicus [16] = experiment: Distribution of tissue Radioactivity following Intravenous injection into castrated male rat liver at 2 hours time; format: ADME, organism-based; details: in vivo; method in brief: as §1
Rattus norvegicus [17] = experiment: Distribution of tissue Radioactivity following Intravenous injection into castrated male rat prostate/blood at 4 hours time; format: ADME, organism-based; details: in vivo; method in brief: as §1
Rattus norvegicus [18] = experiment: Distribution of tissue Radioactivity following Intravenous injection into castrated male rat prostate at 4 hours time; format: ADME, organism-based, Prostate gland; details: in vivo; method in brief: as §1
Rattus norvegicus [19] = experiment: Distribution of tissue Radioactivity following Intravenous injection into castrated male rat kidney at 2 hours time; format: ADME, organism-based; details: in vivo; method in brief: as §1
Rattus norvegicus [20] = experiment: Distribution of tissue Radioactivity following subcutaneous injection of […] of 5-alpha-DHT 15 min before the administration of the [125I]- tracer castrated male rat spleen at 1 hour time; format: ADME, organism-based; details: in vivo, sc
Method in brief: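 Castrated male Sprague–Dawley rats, about 250 g, received 5α-DHT subcutaneously in propylene glycol/saline (3:2) 15 min before a tail-vein 125I tracer (5.4 μCi, 2.4 pmol, in ethanol/saline 1:4). There were 5–6 rats per group. At 1 h, rats were ether-anesthetized and exsanguinated. Tissues were weighed and counted as % injected dose/g, plus the prostate/blood ratio.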

Rattus norvegicus [21] = experiment: Distribution of tissue radioactivity following subcutaneous injection of […] of 5-alpha-DHT 15 min before the administration of the [125I] tracer castrated male rat prostate 1 hour time; format: ADME, organism-based, Prostate gland; details: in vivo, sc
Rattus norvegicus [22] = experiment: Distribution of tissue Radioactivity following Intravenous injection into castrated male rat liver at 0.5 hours time; format: ADME, organism-based; details: in vivo; method in brief: as §1
Rattus norvegicus [23] = experiment: Distribution of tissue Radioactivity following Intravenous injection into castrated male rat blood at 0.5 hours time; format: ADME, organism-based; details: in vivo; method in brief: as §1
Rattus norvegicus [24] = experiment: Distribution of tissue Radioactivity following Intravenous injection into castrated male rat thyroid at 2 hours time; format: ADME, organism-based, Thyroid gland; details: in vivo; method in brief: as §1
Rattus norvegicus [25] = experiment: Distribution of tissue Radioactivity following Intravenous injection into castrated male rat spleen at 2 hours time; format: ADME, organism-based; details: in vivo; method in brief: as §1
Rattus norvegicus [26] = experiment: Distribution of tissue Radioactivity following Intravenous injection into castrated male rat spleen at 0.5 hours time; format: ADME, organism-based; details: in vivo; method in brief: as §1

Work on `C[C@]12CCC(=O)CC1C[C@@H](I)[C@@H]1[C@@H]2CC[C@@]2(C)[C@H]1CC[C@]2(C)O` (stereo partly specified) yielded a Biodistribution (Rattus norvegicus [1]) of 0.06%, a Biodistribution (Rattus norvegicus [2]) of 0.31% and a Biodistribution (Rattus norvegicus [3]) of 0.2%. It also gave a Biodistribution (Rattus norvegicus [4]) of 1.43%, a Dose/g (Rattus norvegicus [5]) of 0.27% and a Dose/g (Rattus norvegicus [6]) of 0.07%. It also gave an RSA [7] of 28, a Biodistribution (Rattus norvegicus [8]) of 3.55% and a Biodistribution (Rattus norvegicus [9]) of 0.29%. The Dose/g (Rattus norvegicus [10]) was 0.37%, the Dose/g (Rattus norvegicus [11]) was 0.39% and the Biodistribution (Rattus norvegicus [12]) was 0.17%. For the same molecule, the Biodistribution (Rattus norvegicus [13]) was 9.7%, the Dose/g (Rattus norvegicus [14]) was 0.24% and the Dose/g (Rattus norvegicus [15]) was 0.17%. The Biodistribution (Rattus norvegicus [16]) was 0.23%, the Dose/g (Rattus norvegicus [17]) was 1.19% and the Biodistribution (Rattus norvegicus [18]) was 0.44%. The Dose/g (Rattus norvegicus [19]) was 0.25%, the Dose/g (Rattus norvegicus [20]) was 0.18% and the Biodistribution (Rattus norvegicus [21]) was 0.23%. It also gave a Dose/g (Rattus norvegicus [22]) of 0.31%, a Dose/g (Rattus norvegicus [23]) of 0.3% and a Dose/g (Rattus norvegicus [24]) of 3.55%. The Biodistribution (Rattus norvegicus [25]) was 0.15% and the Dose/g (Rattus norvegicus [26]) was 0.13%.
